Type in all cases: ADME
Holding throughout (settings): recombinant enzyme

The target in series [1] is T1, Cytochrome P450 3A5 (Homo sapiens, UniProt P20815). In words: Drug metabolism assessed as human recombinant CYP3A5 in presence of human P450 oxidoreductase and b5-mediated compound formation at 10 uM by HPLC-MS analysis in presence of KCN. In a few lines:
(§1)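 Recombinant CYP3A4 or CYP3A5 (50 pmol/ml final) added, without preincubation, to 10 µM CYP3cide with NADPH (final 1 mM) in 100 mM phosphate pH 7.4. Trapping incubations also held 200 µM KCN or 5 mM GSH (final). Incubated 1 h at 37°C, quenched with acetonitrile, dried, reconstituted. Metabolites analysed by LC/Orbitrap ESI-MS.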

Series [2] concerns the target T2, Cytochrome P450 3A4 (Homo sapiens, UniProt P08684). In words: Drug level assessed as human recombinant CYP3A4 in presence of human P450 oxidoreductase and b5-mediated drug metabolism treated with 10 uM of PF-04981517 by HPLC-MS analysis in presence of KCN and NADPH. In a few lines: as §1
Series [3] addresses T1, Cytochrome P450 3A5. In words: Drug level assessed as human recombinant CYP3A5 in presence of human P450 oxidoreductase and b5-mediated drug metabolism treated with 10 uM of PF-04981517 by HPLC-MS analysis in presence of NADPH. In a few lines:
as §1

Series [4] concerns the target T1, Cytochrome P450 3A5. In words: Drug level assessed as human recombinant CYP3A5 in presence of human P450 oxidoreductase and b5-mediated drug metabolism treated with 10 uM of PF-04981517 by HPLC-MS analysis in presence of KCN and NADPH. In a few lines:
as §1

Series [5] addresses T2, Cytochrome P450 3A4. In words: Drug level assessed as human recombinant CYP3A4 in presence of human P450 oxidoreductase and b5-mediated drug metabolism treated with 10 uM of PF-04981517 by HPLC-MS analysis in presence of NADPH. In a few lines: as §1

The structures appear in SMILES notation.

T2 sequence (P08684 whole entry): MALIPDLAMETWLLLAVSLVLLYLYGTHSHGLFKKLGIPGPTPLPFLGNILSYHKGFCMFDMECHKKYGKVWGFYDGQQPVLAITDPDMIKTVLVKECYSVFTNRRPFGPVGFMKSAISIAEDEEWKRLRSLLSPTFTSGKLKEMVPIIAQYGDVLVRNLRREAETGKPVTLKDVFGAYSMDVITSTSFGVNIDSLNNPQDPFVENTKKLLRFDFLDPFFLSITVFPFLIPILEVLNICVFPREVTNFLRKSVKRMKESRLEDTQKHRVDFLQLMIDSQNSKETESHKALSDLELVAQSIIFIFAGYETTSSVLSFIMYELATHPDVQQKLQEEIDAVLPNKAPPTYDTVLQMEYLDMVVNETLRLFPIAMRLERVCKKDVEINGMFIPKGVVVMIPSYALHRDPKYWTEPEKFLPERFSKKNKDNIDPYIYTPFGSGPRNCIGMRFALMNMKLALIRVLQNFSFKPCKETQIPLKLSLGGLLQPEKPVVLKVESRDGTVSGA
T1 sequence (P20815 whole entry): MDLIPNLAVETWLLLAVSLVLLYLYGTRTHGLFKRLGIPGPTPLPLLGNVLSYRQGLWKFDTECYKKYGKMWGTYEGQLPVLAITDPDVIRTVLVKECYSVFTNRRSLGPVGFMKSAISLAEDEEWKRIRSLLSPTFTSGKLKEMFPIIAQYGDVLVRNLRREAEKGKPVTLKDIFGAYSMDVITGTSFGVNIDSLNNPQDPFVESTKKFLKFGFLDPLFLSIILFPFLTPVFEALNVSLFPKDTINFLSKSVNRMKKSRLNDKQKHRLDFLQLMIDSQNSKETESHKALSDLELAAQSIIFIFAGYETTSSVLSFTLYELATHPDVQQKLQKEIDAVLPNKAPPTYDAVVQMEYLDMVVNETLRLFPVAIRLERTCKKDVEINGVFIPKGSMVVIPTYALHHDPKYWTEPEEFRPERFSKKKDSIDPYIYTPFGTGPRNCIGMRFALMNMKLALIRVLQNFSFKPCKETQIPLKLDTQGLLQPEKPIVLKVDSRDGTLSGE

Take `Cc1ccc(-c2c(-c3nn(C)c4ncnc(N5CC[C@H](N6CCCCC6=O)C5)c34)cnn2C)cc1`: the Drug metabolism entry on Cytochrome P450 3A5 [1] is reported as “metabolite_detected”.

For `Cc1ccc(-c2c(-c3nn(C)c4ncnc(N5CC[C@H]([N+]6=CCCCC6)C5)c34)cnn2C)cc1`, the Drug metabolism result on Cytochrome P450 3A4 [2], on Cytochrome P450 3A5 [3], on Cytochrome P450 3A5 [4] and at Cytochrome P450 3A4 [5] was “metabolite_detected” throughout.

With `Cc1ccc(-c2c(-c3nn(C)c4ncnc(N5CC[C@H](N)C5)c34)cnn2C)cc1`, the Drug metabolism entry at Cytochrome P450 3A5 [1] is given as “metabolite_detected”.

With `Cc1ccc(-c2c(-c3nn(C)c4ncnc(N5CC[C@H](N6CCCCC6)C5)c34)cnn2CO)cc1`, the Drug metabolism entry on Cytochrome P450 3A4 [2], at Cytochrome P450 3A5 [3], on Cytochrome P450 3A5 [4] and on Cytochrome P450 3A4 [5] was “metabolite_detected” throughout.

Source of the values: ChEMBL document CHEMBL3526089, “Selective mechanism-based inactivation of CYP3A4 by CYP3cide (PF-04981517) and its utility as an in vitro tool for delineating the relative roles of CYP3A4 versus CYP3A5 in the metabolism of drugs” (Drug Metab Dispos, 2012).
